According to ChEMBL document CHEMBL3585281, “Antibacterial Labdane Diterpenoids from Vitex vestita” (2015):
≈ marks a conversion by molar mass, not a printed value.

What was measured:
Assay type in all cases: functional
Bacillus cereus [1] = assay: Antibacterial activity against Bacillus cereus N258 after 18 hrs by agar dilution method; conditions: N258, 18 h
Procedure, shortened: (§1)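 Agar-dilution MIC against Gram-positive strains. Compounds in DMSO, geometric dilutions giving final 100−0.75 mg/L in Mueller Hinton agar. Strains grown 18 h at 37 °C in trypticase soy broth, diluted in sterile water, spotted by Steers inoculator (about 1000 UFC/spot). Plates incubated 18 h at 37 °C; DMSO blank; ofloxacin positive control. MIC = lowest concentration with no visible growth.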

[2] = tested on: Enterococcus casseliflavus; assay: Antibacterial activity against Enterococcus casseliflavus N487 after 18 hrs by agar dilution method; conditions: N487, 18 h; procedure, shortened: as §1
Enterococcus faecium [3] = assay: Antibacterial activity against Enterococcus faecium N507 after 18 hrs by agar dilution method; conditions: N507, 18 h; procedure, shortened: as §1
Streptococcus agalactiae = assay: Antibacterial activity against Streptococcus agalactiae CIP 103227 after 18 hrs by agar dilution method; conditions: ATCC 13813, 18 h; procedure, shortened: as §1
Staphylococcus aureus [4] = assay: Antibacterial activity against Staphylococcus aureus CIP 7625 after 18 hrs by agar dilution method; conditions: CIP 7625, 18 h; procedure, shortened: as §1
Enterococcus faecalis [5] = assay: Antibacterial activity against Enterococcus faecalis N520 after 18 hrs by agar dilution method; conditions: N520, 18 h; procedure, shortened: as §1
Listeria monocytogenes [6] = assay: Antibacterial activity against Listeria monocytogenes N783 after 18 hrs by agar dilution method; conditions: N783, 18 h; procedure, shortened: as §1
Staphylococcus aureus [7] = assay: Antibacterial activity against Staphylococcus aureus ATCC 9144 oxford after 18 hrs by agar dilution method; procedure, shortened: as §1
Staphylococcus aureus [8] = assay: Antibacterial activity against Staphylococcus aureus CRBIP 2121 after 18 hrs by agar dilution method; conditions: CRBIP 2121, 18 h; procedure, shortened: as §1
[9] = tested on: Staphylococcus saprophyticus; assay: Antibacterial activity against Staphylococcus saprophyticus CIP 76125 after 18 hrs by agar dilution method; conditions: CIP 76125, 18 h; procedure, shortened: as §1
Bacillus cereus [10] = assay: Antibacterial activity against Bacillus cereus N349 after 18 hrs by agar dilution method; conditions: N349, 18 h; procedure, shortened: as §1
Enterococcus faecalis [11] = assay: Antibacterial activity against Enterococcus faecalis CIP 104676 after 18 hrs by agar dilution method; conditions: CIP 104676, 18 h; procedure, shortened: as §1
Mammaliicoccus sciuri = assay: Antibacterial activity against Staphylococcus sciuri N993 after 18 hrs by agar dilution method; conditions: N993, 18 h; procedure, shortened: as §1
[12] = tested on: Enterococcus casseliflavus; assay: Antibacterial activity against Enterococcus casseliflavus CIP 103018 after 18 hrs by agar dilution method; conditions: CIP 103018, 18 h; procedure, shortened: as §1
Bacillus cereus [13] = assay: Antibacterial activity against Bacillus cereus N190 after 18 hrs by agar dilution method; conditions: N190, 18 h; procedure, shortened: as §1
MRC5 [14] = assay: Cytotoxicity against human MRC5 cells assessed as growth inhibition at 10^-5 M after 72 hrs by MTS assay relative to control; conditions: MRC5, 72 h, read-out: GI
Procedure, shortened: (§2)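 Cells from ATCC; HCT-116 grown in RPMI 1640 and MRC5 in DMEM, each with 10% FCS and 1% glutamine, 37 °C, 5% CO2. Seeded at 2.5 × 10^3 cells/well, cultured 24 h, then exposed to compounds at 1 and 10 μM final for 72 h. MTS read-out, absorbance 490 nm; percent index from treated/control OD490 × 100, three experiments.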

Corynebacterium striatum = assay: Antibacterial activity against Corynebacterium striatum N840 after 18 hrs by agar dilution method; conditions: N840, 18 h; procedure, shortened: as §1
Listeria innocua = assay: Antibacterial activity against Listeria innocua E044 after 18 hrs by agar dilution method; conditions: E044, 18 h; procedure, shortened: as §1
Bacillus spizizenii = assay: Antibacterial activity against Bacillus subtilis ATCC 6633 after 18 hrs by agar dilution method; conditions: ATCC 6633, 18 h; procedure, shortened: as §1
Staphylococcus aureus [15] = assay: Antibacterial activity against Staphylococcus aureus CIP 53154 after 18 hrs by agar dilution method; conditions: CIP 53154, 18 h; procedure, shortened: as §1
Staphylococcus aureus [16] = assay: Antibacterial activity against Staphylococcus aureus ATCC 25923 after 18 hrs by agar dilution method; conditions: ATCC 25923, 18 h; procedure, shortened: as §1
Enterococcus faecalis [17] = assay: Antibacterial activity against Enterococcus faecalis N491 after 18 hrs by agar dilution method; conditions: N491, 18 h; procedure, shortened: as §1
Enterococcus faecalis [18] = assay: Antibacterial activity against Enterococcus faecalis N518 after 18 hrs by agar dilution method; conditions: N518, 18 h; procedure, shortened: as §1
Enterococcus faecium [19] = assay: Antibacterial activity against Enterococcus faecium N823 after 18 hrs by agar dilution method; conditions: N823, 18 h; procedure, shortened: as §1
Staphylococcus aureus [20] = assay: Antibacterial activity against Staphylococcus aureus CIP 483 after 18 hrs by agar dilution method; conditions: CIP 483, 18 h; procedure, shortened: as §1
Enterococcus faecium [21] = assay: Antibacterial activity against Enterococcus faecium CIP 107387 after 18 hrs by agar dilution method; conditions: CIP 107387, 18 h; procedure, shortened: as §1
Enterococcus avium = assay: Antibacterial activity against Enterococcus avium CIP 104053 after 18 hrs by agar dilution method; conditions: CIP 104053, 18 h; procedure, shortened: as §1
Enterococcus gallinarum [22] = assay: Antibacterial activity against Enterococcus gallinarum CIP 105985 after 18 hrs by agar dilution method; conditions: CIP 105985, 18 h; procedure, shortened: as §1
HCT-116 [23] = assay: Cytotoxicity against human HCT116 cells assessed as growth inhibition at 10^-6 M after 72 hrs by MTS assay relative to control; conditions: HCT-116, 72 h, read-out: GI; procedure, shortened: as §2
Bacillus cereus [24] = assay: Antibacterial activity against Bacillus cereus CIP 6624 after 18 hrs by agar dilution method; conditions: CIP 6624, 18 h; procedure, shortened: as §1
[25] = tested on: Staphylococcus epidermidis; assay: Antibacterial activity against Staphylococcus epidermidis CIP 53124 after 18 hrs by agar dilution method; conditions: CIP 53124, 18 h; procedure, shortened: as §1
[26] = tested on: Staphylococcus saprophyticus; assay: Antibacterial activity against Staphylococcus saprophyticus E260 after 18 hrs by agar dilution method; conditions: E260, 18 h; procedure, shortened: as §1
Enterococcus faecium [27] = assay: Antibacterial activity against Enterococcus faecium CIP 103014 after 18 hrs by agar dilution method; conditions: CIP 103014, 18 h; procedure, shortened: as §1
Enterococcus gallinarum [28] = assay: Antibacterial activity against Enterococcus gallinarum N492 after 18 hrs by agar dilution method; conditions: N492, 18 h; procedure, shortened: as §1
[29] = tested on: Staphylococcus lugdunensis; assay: Antibacterial activity against Staphylococcus lugdunensis ATCC 43809 after 18 hrs by agar dilution method; conditions: ATCC 43809, 18 h; procedure, shortened: as §1
Listeria monocytogenes [30] = assay: Antibacterial activity against Listeria monocytogenes N836 after 18 hrs by agar dilution method; conditions: N836, 18 h; procedure, shortened: as §1
Enterococcus faecalis [31] = assay: Antibacterial activity against Enterococcus faecalis CIP 103214 after 18 hrs by agar dilution method; conditions: CIP 103214, 18 h; procedure, shortened: as §1
Enterococcus durans = assay: Antibacterial activity against Enterococcus durans CIP 104999 after 18 hrs by agar dilution method; conditions: CIP 104999, 18 h; procedure, shortened: as §1
[32] = tested on: Staphylococcus haemolyticus; assay: Antibacterial activity against Staphylococcus haemolyticus CIP 8156 after 18 hrs by agar dilution method; conditions: CIP 8156, 18 h; procedure, shortened: as §1
Staphylococcus aureus [33] = assay: Antibacterial activity against Staphylococcus aureus CIP 5710 after 18 hrs by agar dilution method; conditions: CIP 5710, 18 h; procedure, shortened: as §1
Listeria monocytogenes [34] = assay: Antibacterial activity against Listeria monocytogenes N851 after 18 hrs by agar dilution method; conditions: N851, 18 h; procedure, shortened: as §1
[35] = tested on: Staphylococcus intermedius; assay: Antibacterial activity against Staphylococcus intermedius N987 after 18 hrs by agar dilution method; conditions: N987, 18 h; procedure, shortened: as §1
Enterococcus hirae = assay: Antibacterial activity against Enterococcus hirae CIP 5855 after 18 hrs by agar dilution method; conditions: CIP 5855, 18 h; procedure, shortened: as §1
Enterococcus gallinarum [36] = assay: Antibacterial activity against Enterococcus gallinarum N489 after 18 hrs by agar dilution method; conditions: N489, 18 h; procedure, shortened: as §1
HCT-116 [37] = assay: Cytotoxicity against human HCT116 cells assessed as growth inhibition at 10^-5 M after 72 hrs by MTS assay relative to control; conditions: HCT-116, 72 h, read-out: GI; procedure, shortened: as §2
Enterococcus faecium [38] = assay: Antibacterial activity against Enterococcus faecium N490 after 18 hrs by agar dilution method; conditions: N490, 18 h; procedure, shortened: as §1
Enterococcus faecium [39] = assay: Antibacterial activity against Enterococcus faecium N733 after 18 hrs by agar dilution method; conditions: N733, 18 h; procedure, shortened: as §1
MRC5 [40] = assay: Cytotoxicity against human MRC5 cells assessed as growth inhibition at 10^-6 M after 72 hrs by MTS assay relative to control; conditions: MRC5, 72 h, read-out: GI; procedure, shortened: as §2
Staphylococcus aureus [41] = assay: Antibacterial activity against Staphylococcus aureus CIP 53156 after 18 hrs by agar dilution method; conditions: CIP 53156, 18 h; procedure, shortened: as §1
Listeria monocytogenes [42] = assay: Antibacterial activity against Listeria monocytogenes CIP 103575 after 18 hrs by agar dilution method; conditions: CIP 103575, 18 h; procedure, shortened: as §1

Structure (SMILES): CC1(C)CCC[C@]2(C)[C@@H]1CC[C@]1(CO)O[C@@H](C3=CC(=O)OC3O)C[C@H]12 (stereo not given in full)
- MIC (Bacillus cereus [1]): 46 µM (≈ 16.1 µg/mL)
- MIC [2]: > 46 µM
- MIC (Enterococcus faecium [3]): > 46 µM
- MIC (Streptococcus agalactiae): > 46 µM
- MIC (Staphylococcus aureus [4]): > 46 µM
- MIC (Enterococcus faecalis [5]): > 46 µM
- MIC (Listeria monocytogenes [6]): > 46 µM
- MIC (Staphylococcus aureus [7]): > 46 µM
- MIC (Staphylococcus aureus [8]): > 46 µM
- MIC [9]: > 46 µM
- MIC (Bacillus cereus [10]): 46 µM (≈ 16.1 µg/mL)
- MIC (Enterococcus faecalis [11]): > 46 µM
- MIC (Mammaliicoccus sciuri): > 46 µM
- MIC [12]: > 46 µM
- MIC (Bacillus cereus [13]): 23 µM (≈ 8.06 µg/mL)
- inhibition of growth at 10 µM (MRC5 [14]): 92%
- MIC (Corynebacterium striatum): > 46 µM
- MIC (Listeria innocua): > 46 µM
- MIC (Bacillus spizizenii): 46 µM (≈ 16.1 µg/mL)
- MIC (Staphylococcus aureus [15]): > 46 µM
- MIC (Staphylococcus aureus [16]): > 46 µM
- MIC (Enterococcus faecalis [17]): > 46 µM
- MIC (Enterococcus faecalis [18]): > 46 µM
- MIC (Enterococcus faecium [19]): > 46 µM
- MIC (Staphylococcus aureus [20]): > 46 µM
- MIC (Enterococcus faecium [21]): > 46 µM
- MIC (Enterococcus avium): > 46 µM
- MIC (Enterococcus gallinarum [22]): > 46 µM
- inhibition of growth at 1 µM (HCT-116 [23]): 0%
- MIC (Bacillus cereus [24]): 46 µM (≈ 16.1 µg/mL)
- MIC [25]: > 46 µM
- MIC [26]: > 46 µM
- MIC (Enterococcus faecium [27]): > 46 µM
- MIC (Enterococcus gallinarum [28]): > 46 µM
- MIC [29]: > 46 µM
- MIC (Listeria monocytogenes [30]): > 46 µM
- MIC (Enterococcus faecalis [31]): > 46 µM
- MIC (Enterococcus durans): > 46 µM
- MIC [32]: > 46 µM
- MIC (Staphylococcus aureus [33]): > 46 µM
- MIC (Listeria monocytogenes [34]): > 46 µM
- MIC [35]: > 46 µM
- MIC (Enterococcus hirae): > 46 µM
- MIC (Enterococcus gallinarum [36]): > 46 µM
- inhibition of growth at 10 µM (HCT-116 [37]): 84%
- MIC (Enterococcus faecium [38]): > 46 µM
- MIC (Enterococcus faecium [39]): > 46 µM
- inhibition of growth at 1 µM (MRC5 [40]): 29%
- MIC (Staphylococcus aureus [41]): > 46 µM
- MIC (Listeria monocytogenes [42]): > 46 µM
